PAFAH1B3 FP inh – inhibitors of human PAFAH1B3; Q15102; recombinant PAFAH1B3, FP-rhodamine probe, fluorescence polarization; inhibition, % at 3.39 µM; 0.28% of 340,000 active; AID 492972;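 active means inhibition above the screen-wide average of all tested compounds plus 3 SD, cut at about 25% in these data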;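 further: 0% = enzyme with DMSO only and 100% = wells lacking PAFAH1B3 protein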
UCH37 inh – blocks the human deubiquitinase UCH37; purified proteasome/UCH37, Ub-AMC cleavage fluorescence; AID 588478; inhibition, % (no concentration beside the values); 0.33% of 330,000 active;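 active means mean inhibition over replicate wells above about 20%, limit read from the data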;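 further: 0% = compound-free wells with enzyme and 100% = wells lacking proteasome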
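Assay system: Proteasome-bound UCH37. Buffer or medium: pH 7.4 Tris-HCl (50 mM) with ovalbumin, ATP-MgCl2, DTT. Incubation: 30 min preincubation with enzyme, 25 min cleavage at room temperature. Measured by: fluorescence, ex 355 nm, em 460 nm. Read-out basis: percent inhibition. Control set: wells without proteasome as full block, compound-free enzyme plus substrate as uninhibited.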
GRIN3A LBD mod – modulators (binders) of human NR3A ligand-binding domain; NR3A LBD differential scanning fluorimetry, Tm shift; 0% = protein alone, 100% = glycine-bound protein; Tm shift relative to glycine control, % at 25 µM; 2.5% of 340,000 active;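 active means melting temperature shift of at least 10% of the positive control shift, at one fixed dose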
PAFAH2 inh – PAFAH2 (human) inhibition; 0.99% of 340,000 active; Q99487; recombinant PAFAH2, FP-rhodamine activity probe, fluorescence polarization; inhibition, % at 3.39 µM; AID 492956;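 active means inhibition above the mean over all tested compounds plus 3 SD, cut at about 30% in these data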;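 further: inhibitors block probe labeling of enzyme so polarization drops; 0% = enzyme with DMSO and 100% = wells lacking PAFAH2 protein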
PAFAH1B2 inh – inhibitors of human PAFAH1B2 | inhibition, % at 3.39 µM | 1.2% of 340,000 active | AID 492953 | recombinant PAFAH1B2, FP-rhodamine activity probe, fluorescence polarization;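 active means inhibition above the mean of all tested compounds plus 3 SD, cut at about 24% in these data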;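 further: 0% = enzyme with DMSO and 100% = wells lacking PAFAH1B2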
pPAFAH FP inh – pPAFAH (human) enzyme inhibition | inhibition, % at 3.39 µM | AID 463082 | 1.5% of 330,000 active | recombinant pPAFAH, FP-rhodamine probe fluorescence polarization;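 active means inhibition above the mean inhibition across the screen plus 3 SD, cut at about 25% in these data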;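 further: inhibitors block binding of the rhodamine activity-based probe so polarization drops; 0% = enzyme with DMSO and 100% = wells lacking pPAFAH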
Target sequence (Q13093 whole entry, looked up): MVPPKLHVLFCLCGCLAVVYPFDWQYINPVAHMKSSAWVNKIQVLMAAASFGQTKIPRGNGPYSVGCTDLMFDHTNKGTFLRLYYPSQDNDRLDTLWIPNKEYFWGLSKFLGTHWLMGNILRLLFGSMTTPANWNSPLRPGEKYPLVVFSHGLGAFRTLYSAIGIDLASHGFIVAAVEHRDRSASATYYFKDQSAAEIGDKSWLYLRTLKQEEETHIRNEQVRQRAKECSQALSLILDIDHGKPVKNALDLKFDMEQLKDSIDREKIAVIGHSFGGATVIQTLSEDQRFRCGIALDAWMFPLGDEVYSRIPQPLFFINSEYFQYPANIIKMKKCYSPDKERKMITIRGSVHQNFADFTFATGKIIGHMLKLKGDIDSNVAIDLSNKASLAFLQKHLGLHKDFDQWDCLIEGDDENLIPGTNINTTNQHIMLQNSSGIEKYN
An asterisk follows results filed as active; i = inactive; · = not tested or not shown. Most compounds without a hit are left out; they make up all but 4.8% or so of the library.

SMILES	PAFAH1B3 FP inh	UCH37 inh	GRIN3A LBD mod	PAFAH2 inh	PAFAH1B2 inh	pPAFAH FP inh
N#Cc1c(C(F)(F)F)cc(-c2ccccc2)nc1SCC(=O)Nc1sc2c(c1C#N)CCC2	5	4	10*	1	6	6
Cc1cc(C(=O)NN=Cc2ccc(O)c([N+](=O)[O-])c2)n[nH]1	·	19	·	·	·	·
O=C(Nc1cccnc1)c1ccc(COc2ccccc2Br)cc1	0	3	36*	-4	-5	-2
Cc1cc(C(=O)O)c(C)n1-c1ccccc1	9	3	4	0	5	3
O=C(CCN1C(=O)/C(=C/c2cccs2)SC1=S)Nc1cccc(O)c1	-6	4	11*	8	-6	7
O=C(NN=Cc1ccc(-c2cccc(C(F)(F)F)c2)o1)c1ccccc1Br	·	-12	·	·	·	·
CCCOC(=O)c1ccc(Oc2cn[nH]c2-c2ccc(O)cc2O)cc1	10	9	34*	-6	-1	12
O=C(CCc1ccccc1)c1c(O)cc(O)cc1O	1	5	13*	4	42*	10
Cc1ccc(C2CC(=O)NC(SCc3ccccc3)=C2C#N)cc1 (centres undefined)	5	6	0	0	8	30*
COc1cccc(NC(=O)c2ccccc2-c2nc(-c3ccccc3)no2)c1	-12	0	-1	-6	0	1
CC(=O)Nc1ccc(C=NNc2ccc([N+](=O)[O-])cc2S(=O)(=O)Nc2ccccc2C(=O)O)cc1	2	9	29*	1	3	26*
O=C(C[C@@H]1C/C=C\C[C@@H](Cc2ccc(F)cc2)C(=O)OC[C@@H](Cc2ccccc2)NC1=O)N[C@H](CO)Cc1ccccc1	10	2	-2	7	4	0
Cc1nn(-c2ccccc2)c(C)c1-c1cc(C(=O)NN=Cc2cccnc2)[nH]n1	·	2	·	·	·	·
COc1ccc(C(=O)NC(C)C2CC3CCC2C3)cc1 (centres undefined)	7	5	0	3	16	3
CSc1ccc(C=Nn2c(C)nc3ccccc3c2=O)cc1	·	1	·	·	·	·
O=C(NN=Cc1ccc[nH]1)c1cncc(Br)c1	·	12	·	·	·	·
CCCC(C)=NNc1nc2c(c(=O)n(C)c(=O)n2C)n1C	·	4	·	·	·	·
COc1cccc(C(=O)Nc2sc3c(c2C#N)CCN(C(C)=O)C3)c1	2	3	0	3	1	-2
Cc1ccc(S(=O)(=O)NNC(=O)Nc2ccc(Cl)c(Cl)c2)cc1	-3	3	0	10	13	-3
CCCC(=O)N(c1ccc2oc(=O)sc2c1)S(=O)(=O)c1cccs1	14	4	1	35*	6	10
Cc1cccn2c(=O)c3cc(C#N)c(=O)n(Cc4cccnc4)c3nc12	4	i	19*	-3	-2	·
COc1ccc(NC(=O)COC(=O)c2cc([N+](=O)[O-])ccc2N2CCOCC2)cc1	14	10	0	-1	-5	-3
COc1ccc2[nH]cc(CCNC(=O)COc3cc(C)cc4oc(=O)cc(C)c34)c2c1	7	0	-2	16	25*	3
O=C(Nc1ccc(-c2csc(-c3ccccc3)n2)cc1)c1ccccc1	-8	-7	13*	-1	3	-3
CC(=O)Oc1ccc2oc(/C=C/N(C)C)c([N+](=O)[O-])c2c1	3	22*	3	1	3	7
SMILES	PAFAH1B3 FP inh	UCH37 inh	GRIN3A LBD mod	PAFAH2 inh	PAFAH1B2 inh	pPAFAH FP inh
c1ccc(-c2nnsc2Sc2ccccn2)cc1	-5	7	14*	3	9	3
CC1CC(C)CN(S(=O)(=O)c2ccc3c(c2)CC(=O)N3)C1 (centres undefined)	2	1	2	3	28*	0
O=C(O)c1ccc(N/N=C/c2ccc(-c3ccc(Br)cc3)o2)cc1	8	·	-2	13	10	27*
Cc1ccccc1OCCOc1cccc(C=NNC(=O)Cc2nnc(N)s2)c1	·	5	·	·	·	·
COc1ccc(S(=O)(=O)N2Cc3ccccc3CC2C(=O)Nc2ccc3c(c2)OCO3)cc1 (centres undefined)	-3	-1	0	-6	6	9
O=C(NN/C(=N/S(=O)(=O)c1ccc(Cl)cc1)c1ccccc1)c1cccc(Cl)c1	5	7	-5	26	9	6
O=c1[nH][nH]c2c(N=Cc3ccccc3O)ccc(F)c12	61*	14	-11	62*	40*	·
COc1ccc(CCCC(=O)NN=Cc2ccccc2OC)cc1	·	4	·	·	·	·
Cc1[nH]n(-c2ccc(Cl)cc2)c(=O)c1C=Nn1c(C)nc2ccccc2c1=O	·	4	·	·	·	·
Cc1c([N+](=O)[O-])c(C(=O)Nc2ccc3c(c2)OCCO3)nn1C	4	4	10*	2	3	2
O=C(O)c1ccc(/C=N/Nc2ccc(C(F)(F)F)cn2)cc1	5	·	0	6	-2	·
O=C(NN=Cc1cccnc1)c1ccc(NC(=O)c2cccc(Cl)c2)cc1	·	6	·	·	·	·
Cc1cc(C(=O)Nc2ccncc2)ccc1[N+](=O)[O-]	1	2	-2	-3	2	-2
O=C(COC(=O)c1cncc(Br)c1)NCc1ccccc1Cl	7	-1	-2	6	2	2
Cc1cc2c([nH]c3ccccc32)c2c1OC(C)(C)C=C2	8	3	16*	1	0	11
COc1ccc(C(=O)Nc2ccc(NC(=O)c3cccs3)cc2)cc1Cl	1	4	34*	-10	-5	-2
Cc1ccc(C(=O)OCC(=O)Nc2sccc2C(N)=O)cc1NC(=O)c1ccco1	-1	0	-18	16	-1	1
CCOC(=O)CC(C)(C)C(C)=NNc1ccc([N+](=O)[O-])cc1[N+](=O)[O-]	·	6	·	·	·	·
O=S(=O)(c1ccccc1)N(c1ccccc1)S(=O)(=O)c1ccccc1	1	·	11*	8	4	·
Cc1ccccc1OCc1nc2ccccc2c(=O)n1/N=C/c1c[nH]c2ccccc12	0	·	0	-11	-2	1
Cc1nnc2ccc(-c3ccc(NC(=O)Cc4cccs4)cc3)nn12	3	-6	-1	-3	1	27*
Cc1ccn(-c2ccc(NC(=O)c3cccs3)cc2)n1	3	-1	26*	-8	8	-1
CC(C)(C)c1cc(C(=O)Nc2cccc3ccccc23)ccn1	2	0	683*	3	4	4

Compound activity deposited in PubChem BioAssay by several laboratories.
